Series [1] has as its target T1, ATP-dependent translocase ABCB1 (Homo sapiens, UniProt P08183). Kind of series: Inhibition of P-gp mediated efflux in adriamycin-resistant human HepG2 cells assessed as intracellular rhodamine-123 accumulation at 0.125 to 10 uM incubated in dark condition for 90 mins by flow cytometry. The class given is cell-based. The method, boiled down:
(§1)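 HepG2/ADR cells seeded at 5 × 10^5/well and given compound plus 10 μM Rho123 in the dark at 37 °C for 90 min. Cells washed twice in ice-cold PBS, resuspended in PBS, read by flow cytometry in FL1 (Em 525 nm). Fold of control = (treated fluorescence − background)/(Rho123-only fluorescence − background).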
On the technique in general: A flow cytometer gives signals particle by particle.

Series [2] deals with T1, ATP-dependent translocase ABCB1. Kind of series: Inhibition of P-gp mediated efflux in adriamycin-resistant human HepG2 cells assessed as intracellular rhodamine-123 accumulation at 10 uM incubated in dark condition for 90 mins by flow cytometry relative to control. The class given is cell-based. The procedure, abridged:
as §1

The subject of a further series is NCI/ADR-RES. Put plainly: Intrinsic cytotoxicity against human MCF7/ADR cells assessed as inhibition of cell proliferation after 48 hrs by MTT assay. The class given is cell-based. The method, boiled down: (§2)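 Seeded at 5 × 10^3 cells/well with graded compound levels, DMSO as negative control, 48 h. MTT added for 4 h, formazan dissolved in DMSO, OD read at 570 nm (reference 630 nm). IC50 by nonlinear regression; triplicate samples.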
Background: Tetrazolium assays rely on reduction of a dye to a coloured formazan, in cell work by metabolically active cells.

The target of series [3] is T1, ATP-dependent translocase ABCB1. Put plainly: Inhibition of P-gp mediated efflux in adriamycin-resistant human HepG2 cells assessed as intracellular rhodamine-123 accumulation at 1 uM incubated in dark condition for 90 mins by flow cytometry. The class given is cell-based. The procedure, abridged:
as §1

Another series has as its system HepG2. Kind of series: Cytotoxicity against adriamycin-resistant human HepG2 cells assessed as inhibition of cell proliferation after 48 hrs by MTT assay. Type of series: functional, cell-based. The conditions noted are these: HepG2, 48 h. The method, boiled down:
as §2

The target in series [4] is T1, ATP-dependent translocase ABCB1. Put plainly: Inhibition of P-gp mediated efflux in adriamycin-resistant human HepG2 cells assessed as intracellular rhodamine-123 accumulation at 0.125 uM incubated in dark condition for 90 mins by flow cytometry relative to control. The class given is cell-based. The method, boiled down: as §1
The target is the same in series [5]. Kind of series: Inhibition of P-gp mediated efflux in adriamycin-resistant human HepG2 cells assessed as intracellular rhodamine-123 accumulation at 2 uM incubated in dark condition for 90 mins by flow cytometry relative to control. Type of series: cell-based. The procedure, abridged: as §1
Series [6] is described as follows: Cytotoxicity against HLF cells assessed as inhibition of cell proliferation after 48 hrs by MTT assay. Type of series: cell-based. As to conditions: Homo sapiens; call rule not given here. The procedure, abridged: as §2

A value given as a limit tells only on which side of the number the result lay.

T1 sequence (P08183 whole entry): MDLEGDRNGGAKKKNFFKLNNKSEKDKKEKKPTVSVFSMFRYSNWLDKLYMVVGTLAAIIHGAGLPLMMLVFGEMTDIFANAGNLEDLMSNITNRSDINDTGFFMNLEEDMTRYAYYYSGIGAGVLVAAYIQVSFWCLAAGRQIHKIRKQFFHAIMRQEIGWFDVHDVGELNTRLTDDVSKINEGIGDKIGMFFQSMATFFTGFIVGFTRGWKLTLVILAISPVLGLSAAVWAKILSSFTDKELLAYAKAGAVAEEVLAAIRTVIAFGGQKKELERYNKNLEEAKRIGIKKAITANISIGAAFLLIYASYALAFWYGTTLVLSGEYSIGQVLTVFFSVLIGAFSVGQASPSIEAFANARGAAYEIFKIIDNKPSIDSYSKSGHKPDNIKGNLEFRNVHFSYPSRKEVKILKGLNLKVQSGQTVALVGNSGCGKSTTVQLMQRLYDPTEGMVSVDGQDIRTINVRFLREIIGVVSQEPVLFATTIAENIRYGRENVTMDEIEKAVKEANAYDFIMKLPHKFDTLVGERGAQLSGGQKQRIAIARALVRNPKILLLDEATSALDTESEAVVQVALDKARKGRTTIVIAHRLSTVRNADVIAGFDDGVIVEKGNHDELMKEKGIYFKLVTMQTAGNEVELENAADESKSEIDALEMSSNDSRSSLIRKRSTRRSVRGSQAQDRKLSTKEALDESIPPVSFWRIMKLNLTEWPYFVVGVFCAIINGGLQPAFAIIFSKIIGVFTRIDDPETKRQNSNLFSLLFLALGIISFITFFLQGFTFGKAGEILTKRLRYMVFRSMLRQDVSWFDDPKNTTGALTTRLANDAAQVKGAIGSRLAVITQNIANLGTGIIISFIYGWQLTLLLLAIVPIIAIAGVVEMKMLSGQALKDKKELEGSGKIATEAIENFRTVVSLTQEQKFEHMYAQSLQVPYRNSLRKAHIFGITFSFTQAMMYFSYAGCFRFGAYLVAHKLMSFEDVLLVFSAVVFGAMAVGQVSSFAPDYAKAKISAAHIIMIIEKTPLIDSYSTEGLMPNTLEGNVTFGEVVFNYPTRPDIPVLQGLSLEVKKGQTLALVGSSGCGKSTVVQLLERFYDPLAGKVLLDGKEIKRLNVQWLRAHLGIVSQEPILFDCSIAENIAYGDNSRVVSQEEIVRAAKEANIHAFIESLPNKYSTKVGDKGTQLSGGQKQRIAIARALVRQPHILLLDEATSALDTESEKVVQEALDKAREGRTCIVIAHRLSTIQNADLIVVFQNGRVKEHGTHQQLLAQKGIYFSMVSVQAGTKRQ

Take `CC(=O)O[C@@H]1[C@@H](O)C(=O)/C(C)=C/C2=C[C@@H](C)[C@H](OC(C)=O)[C@]2(OC(C)=O)[C@H](OC(C)=O)/C(C)=C/CC1(C)C`: the INH entry in series [1] is on record as “Not Active”.
What is called IC50 is the concentration needed to halve the response being measured. For `CC(=O)O/C1=C(\C)[C@H]2O[C@](C)([C@@H](OC(C)=O)[C@]3(OC(C)=O)[C@@H]2[C@@H](OC(=O)c2ccccc2)[C@@H](C)[C@@H]3OC(C)=O)[C@H]2O[C@@H]2C(C)(C)[C@H](OC(C)=O)[C@H]1OC(C)=O`, the FC in series [2] was found to be 3.65. The IC50 in the series on NCI/ADR-RES is 55.6 µM; in the series with HepG2, 130 µM. Besides, the INH result in series [3] was “Active”.
For the compound `CC(=O)O[C@@H]1C[C@@H](O)/C(C)=C/[C@H]2[C@@H](OC(=O)c3ccccc3)[C@@H](C)[C@H](O)[C@]2(OC(C)=O)[C@H](O)[C@](C)(O)/C=C/C1(C)C`, the INH entry in series [1] is recorded as “Not Active”.
With `CC(=O)O[C@@H]1C[C@@H](OC(=O)c2ccccc2)/C(C)=C/[C@H]2[C@@H](OC(=O)c3ccccc3)[C@@H](C)[C@H](OC(=O)c3ccc(Br)cc3)[C@]2(OC(C)=O)[C@H](O)[C@](C)(O)/C=C/C1(C)C`, in series [2], the INH entry is reported as “Active”. Further, the values for the 50% inhibitory concentration (IC50) with NCI/ADR-RES and in the series on HepG2 were > 150 µM and 81.3 µM, respectively.
`CC(=O)O/C1=C(\C)[C@@H](O)[C@H]2[C@@H](OC(=O)c3ccccc3)[C@@H](C)[C@H](OC(C)=O)[C@]2(OC(C)=O)[C@H](OC(C)=O)/C(C)=C/CC(C)(C)[C@H](OC(C)=O)[C@H]1OC(C)=O`: the INH entry in series [2] was “Active”.
As to `CC(=O)O/C1=C(\C)[C@@H](O)[C@H]2[C@@H](OC(=O)c3ccccc3)[C@@H](C)[C@H](O)[C@]2(O)[C@H](O)/C(C)=C/CC(C)(C)[C@H](OC(C)=O)[C@H]1OC(C)=O`, the INH entry in series [1] is given as “Not Active”.
`CC(=O)O[C@@H]1C[C@@H](OC(=O)c2ccccc2)/C(C)=C/[C@H]2[C@@H](OC(=O)c3ccccc3)[C@@H](C)[C@H](O)[C@]2(OC(C)=O)[C@H](O)[C@](C)(O)/C=C/C1(C)C`: the values for the FC in series [4] and in series [5] were 1.32 and 2.8, respectively. Besides, the INH entry in series [2] and in series [3] was “Active” each time. Moreover, the IC50 with NCI/ADR-RES and in the series with HepG2 was > 150 µM each time.
With `CC(=O)O[C@@H]1[C@@H](OC(C)=O)C(=O)/C(C)=C/[C@H]2[C@@H](OC(=O)c3ccccc3)[C@@H](C)[C@H](OC(C)=O)[C@]2(OC(C)=O)[C@H](OC(C)=O)/C(C)=C/CC1(C)C`, the INH result in series [2] is “Active”.
As to `CC(=O)O[C@@H]1C[C@@H](OC(=O)c2ccccc2)/C(C)=C/[C@H]2[C@@H](OC(=O)c3ccccc3)[C@@H](C)[C@H](OC(=O)c3ccccc3)[C@]2(OC(C)=O)[C@H](O)[C@](C)(O)/C=C/C1(C)C`, the INH result in series [2] and in series [3] was “Active” throughout. Moreover, the values for the IC50 with NCI/ADR-RES and with HepG2 were 64.2 µM and > 150 µM, respectively.
For `C/C1=C\[C@H]2[C@@H](OC(=O)c3ccccc3)[C@@H](C)[C@H](O)[C@]2(O)[C@H](O)[C@](C)(O)/C=C/C(C)(C)[C@H](O)C[C@H]1O`, the INH entry in series [1] is reported as “Not Active”.
In the case of `CC(=O)O[C@@H]1C[C@@H](OC(=O)c2ccccc2)/C(C)=C/[C@H]2[C@@H](OC(=O)c3ccccc3)[C@@H](C)[C@H](O)[C@]2(OC(C)=O)[C@H](OC(C)=O)[C@](C)(O)/C=C/C1(C)C`, the INH entry in series [2] is given as “Active”.
As to `CC(=O)O[C@@H]1[C@@H](OC(C)=O)C(=O)/C(C)=C/C2=C[C@@H](C)[C@H](OC(C)=O)[C@]2(OC(C)=O)[C@H](OC(C)=O)/C(C)=C/CC1(C)C`, the INH entry in series [1] is “Not Active”.
For the compound `C/C1=C\[C@H]2[C@@H](O)[C@@H](C)[C@H](O)[C@]2(O)[C@H](O)[C@](C)(O)/C=C/C(C)(C)[C@H](O)C[C@H]1O`, the INH result in series [1] is recorded as “Not Active”.
For the compound `CC(=O)O/C1=C(\C)[C@H]2O[C@@](C)([C@@H](OC(C)=O)CC(C)(C)[C@H](OC(C)=O)[C@H]1OC(C)=O)[C@@H](OC(C)=O)[C@]1(OC(C)=O)[C@@H]2[C@@H](OC(=O)c2ccccc2)[C@@H](C)[C@@H]1OC(C)=O`, the FC in series [4] stood at 1.81; in series [5] it was 3.07. Further, the concentration for half-maximal inhibition (IC50) in the series on NCI/ADR-RES and in the series with HepG2 was > 150 µM each time. In addition, the INH result in series [3] is given as “Active”.
Take `CC(=O)O[C@@H]1C[C@@H](O)/C(C)=C/[C@H]2[C@@H](OC(=O)c3ccccc3)[C@@H](C)[C@H](O)[C@]2(OC(C)=O)[C@H](OC(=O)c2ccccc2)[C@](C)(O)/C=C/C1(C)C`: the INH entry in series [2] is recorded as “Active”.
For the compound `CC(=O)O/C1=C(\C)[C@@H](O)[C@H]2[C@@H](OC(=O)c3ccccc3)[C@@H](C)[C@H](OC(=O)c3ccccc3)[C@]2(OC(C)=O)[C@H](OC(C)=O)/C(C)=C/CC(C)(C)[C@H](OC(C)=O)[C@H]1OC(C)=O`, the values for the FC in series [4] and in series [5] were 1.37 and 2.78, respectively. The INH result in series [2] and in series [3] was “Active” in each case. Besides, the IC50 in the series on NCI/ADR-RES and with HepG2 was > 150 µM in each case.
With `CC(=O)O/C1=C(\C)C(=O)[C@H]2[C@@H](OC(=O)c3ccccc3)[C@@H](C)[C@H](OC(C)=O)[C@]2(OC(C)=O)[C@H](OC(C)=O)/C(C)=C/CC(C)(C)[C@H](OC(C)=O)[C@H]1OC(C)=O`, the INH result in series [2] and in series [3] was “Active” throughout.
As for `CC(=O)O[C@@H]1C[C@@H](OC(=O)c2ccccc2)/C(C)=C/[C@H]2[C@@H](OC(=O)c3ccccc3)[C@@H](C)[C@H](OC(C)=O)[C@]2(OC(C)=O)C(=O)[C@](C)(O)/C=C/C1(C)C`, the figures for the IC50 (in series [6]; with NCI/ADR-RES; in the series on HepG2) were > 100 µM, > 150 µM and > 150 µM, respectively. Besides, the INH result in series [2] is recorded as “Active”.
Consider `CC(=O)O[C@@H]1C[C@@H](OC(=O)c2ccccc2)/C(C)=C/[C@H]2[C@@H](OC(=O)c3ccccc3)[C@@H](C)[C@H](O)[C@]2(O)[C@H](O)[C@](C)(O)/C=C/C1(C)C`, for which, in series [2], the INH entry is recorded as “Active”.
For the compound `CC(=O)O[C@@H]1C[C@@H](OC(=O)c2ccccc2)/C(C)=C/[C@H]2[C@@H](OC(=O)c3ccccc3)[C@@H](C)[C@H](OS(=O)(=O)c3ccc(C)cc3)[C@]2(OC(C)=O)[C@H](O)[C@](C)(O)/C=C/C1(C)C`, the results for the concentration for half-maximal inhibition (IC50) (in series [6]; in the series with NCI/ADR-RES; with HepG2) were > 100 µM, > 150 µM and > 150 µM, respectively. In series [2], the INH entry was “Active”.
Take `CC(=O)O[C@@H]1CC(=O)/C(C)=C/[C@H]2C=C(C)C(=O)[C@]2(OC(C)=O)[C@H](O)[C@](C)(O)/C=C/C1(C)C`: in series [1], the INH entry was “Not Active”.
Take `CC(=O)O[C@@H]1C[C@@H](OC(=O)c2ccccc2)/C(C)=C/[C@H]2[C@@H](OC(=O)c3ccccc3)[C@@H](C)[C@H](OC(C)=O)[C@]2(OC(C)=O)[C@H](O)[C@](C)(O)/C=C/C1(C)C`: the INH entry in series [2] was “Active”. The IC50 is > 150 µM with NCI/ADR-RES and 93.3 µM with HepG2.
Turning to `C/C1=C\[C@H]2[C@@H](OC(=O)c3ccccc3)[C@@H](C)[C@H](O)[C@]2(O)[C@H](O)[C@](C)(O)/C=C/C(C)(C)[C@H](O)C[C@H]1OC(=O)c1ccccc1`, in series [1], the INH entry is “Not Active”.
Turning to `CC(=O)O[C@@H]1C[C@@H](OC(=O)c2ccccc2)/C(C)=C/[C@H]2[C@@H](OC(=O)c3ccccc3)[C@@H](C)[C@H](OC(=O)c3cccs3)[C@]2(OC(C)=O)[C@H](O)[C@](C)(O)/C=C/C1(C)C`, the INH entry in series [2] was “Active”. In addition, the IC50 in the series with NCI/ADR-RES and in the series with HepG2 was > 150 µM throughout.
As to `CC(=O)O[C@@H]1[C@@H](OC(C)=O)C(=O)/C(C)=C/[C@H]2[C@@H](OC(=O)c3ccccc3)[C@@H](C)[C@H](OC(C)=O)[C@]2(OC(C)=O)[C@H](OC(C)=O)[C@]2(C)O[C@H]2CC1(C)C`, in series [2], the INH entry is “Active”.
On to `CC(=O)O[C@@H]1C[C@@H](OC(=O)c2ccccc2)/C(C)=C/[C@H]2[C@@H](OC(=O)c3ccccc3)[C@@H](C)[C@H](OC(=O)c3ccco3)[C@]2(OC(C)=O)[C@H](O)[C@](C)(O)/C=C/C1(C)C`, for which the INH entry in series [2] was “Active”. Moreover, the 50% inhibitory concentration (IC50) in the series on NCI/ADR-RES and in the series on HepG2 was > 150 µM in each case.
Consider `CC(=O)O[C@@H]1[C@@H](O)C(=O)/C(C)=C/C2=C[C@@H](C)[C@H](O)[C@]2(OC(C)=O)[C@H](O)/C(C)=C/CC1(C)C`, for which the INH result in series [1] was “Not Active”.
Consider `CC(=O)O[C@@H]1C[C@@H](OC(C)=O)C(C)(C)/C=C/[C@@](C)(O)[C@@H](O)[C@@]2(OC(C)=O)[C@@H](O)[C@H](C)[C@H](OC(=O)c3ccccc3)[C@@H]2/C=C/1C`, for which the INH entry in series [2] is listed as “Active”.
Same read-out and setting: to `CC(=O)O[C@@H]1[C@@H](OC(C)=O)C(C)(C)C/C=C(\C)[C@@H](OC(C)=O)[C@]2(OC(C)=O)[C@@H](/C=C(\C)[C@@H]1OC(C)=O)[C@@H](OC(=O)c1ccccc1)[C@@H](C)[C@@H]2OC(C)=O` belongs “Active”.

For the origin of these results see ChEMBL document CHEMBL4431315, “Jatrophane Diterpenoids as Modulators of P-Glycoprotein-Dependent Multidrug Resistance (MDR): Advances of Structure-Activity Relationships and Discovery of Promising MDR Reversal Agents” (J Med Chem, 2016).
